Calls of active or inactive are those of the source. No cut-off for these calls is given here.
Legend:
[1] = target: T1, Protein disulfide-isomerase (Homo sapiens, UniProt P07237); assay: Inhibition of recombinant human N-terminal His-tagged PDI expressed in Escherichia coli BL21 (DE3) pLysS assessed as reduction in enzyme-mediated bovine insulin aggregation
Target sequence in this assay (P07237 whole entry): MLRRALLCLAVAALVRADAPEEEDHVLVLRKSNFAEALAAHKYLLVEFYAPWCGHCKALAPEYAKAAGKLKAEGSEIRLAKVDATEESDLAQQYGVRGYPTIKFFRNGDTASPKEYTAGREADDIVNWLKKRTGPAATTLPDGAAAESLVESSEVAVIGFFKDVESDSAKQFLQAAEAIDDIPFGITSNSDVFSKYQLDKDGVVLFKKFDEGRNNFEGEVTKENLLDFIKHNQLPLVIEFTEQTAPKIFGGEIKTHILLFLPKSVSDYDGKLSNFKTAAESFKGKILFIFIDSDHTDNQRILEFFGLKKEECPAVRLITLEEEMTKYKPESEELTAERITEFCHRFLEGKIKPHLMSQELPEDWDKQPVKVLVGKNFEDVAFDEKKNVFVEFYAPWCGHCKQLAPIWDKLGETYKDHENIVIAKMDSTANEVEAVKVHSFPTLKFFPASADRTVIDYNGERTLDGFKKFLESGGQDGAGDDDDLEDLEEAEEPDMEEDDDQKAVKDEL

[2] = test system: U-87 MG; assay: Cytotoxicity against human U87MG cells assessed as inhibition of cell growth measured after 72 hrs by MTT assay; format: functional, cell-based, U-87MG ATCC; details: Homo sapiens, U-87 MG, 72 h; read-out: IC50
Procedure, shortened: (§1)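 A172 and NU04 cells were seeded at 4000 cells/well and U87MG at 5000 cells/well, incubated overnight at 37 °C, 5% CO2, then exposed to compound or vehicle for 72 h. MTT (3 mg/mL) was added for 4 h, formazan was dissolved in DMSO, and absorbance was read at 570 nm. IC50 came from nonlinear regression; mean ± SD of at least three experiments.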

[3] = test system: A 172; assay: Cytotoxicity against human A172 cells assessed as inhibition of cell growth measured after 72 hrs by MTT assay; format: functional, cell-based; details: Homo sapiens, A 172, 72 h; read-out: IC50; procedure, shortened: as §1
[4] = Cytotoxicity against human NU04 cells assessed as inhibition of cell growth measured after 72 hrs by MTT assay; format: functional, cell-based; details: Homo sapiens, 72 h; read-out: IC50; procedure, shortened: as §1
[5] = test system: U-87 MG; assay: Cytotoxicity against human U87MG cells assessed as inhibition of cell proliferation at <IC50 treated for 24 hrs, measured after 10 days by colony formation assay relative to control
[6] = test system: U-87 MG; assay: Inhibition of colony formation in human U87MG cells assessed as combination index at 1 to 30 uM measured after 24 hrs in presence of arsenic trioxide by crystal violet staining based assay; format: functional, U-87MG ATCC
[7] = test system: A 172; assay: Induction of morphological changes in human A172 cells at 40 uM measured after 48 hrs by Giemsa-staining based microscopic analysis; format: functional, cell-based
[8] = target: T1, Protein disulfide-isomerase; assay: Binding affinity to recombinant human N-terminal His-tagged PDI expressed in Escherichia coli BL21 (DE3) pLysS assessed as change in melting temperature at 100 uM by ROX dye based thermal shift assay
Procedure, shortened: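 Purified wild-type, C53S/C397S or H256A PDI at 0.5 mg/mL in 50 mM Tris, pH 7.0, with or without 100 μM compound, was mixed with ROX dye in a 20 µL well. DMSO (5% in buffer) was the control. Samples were heated 25–99 °C at 1 °C/min, and the Boltzmann melting temperature shift versus DMSO was reported. Mean ± SD of three experiments.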
Target sequence in this assay (P07237 18-508 limits assumed): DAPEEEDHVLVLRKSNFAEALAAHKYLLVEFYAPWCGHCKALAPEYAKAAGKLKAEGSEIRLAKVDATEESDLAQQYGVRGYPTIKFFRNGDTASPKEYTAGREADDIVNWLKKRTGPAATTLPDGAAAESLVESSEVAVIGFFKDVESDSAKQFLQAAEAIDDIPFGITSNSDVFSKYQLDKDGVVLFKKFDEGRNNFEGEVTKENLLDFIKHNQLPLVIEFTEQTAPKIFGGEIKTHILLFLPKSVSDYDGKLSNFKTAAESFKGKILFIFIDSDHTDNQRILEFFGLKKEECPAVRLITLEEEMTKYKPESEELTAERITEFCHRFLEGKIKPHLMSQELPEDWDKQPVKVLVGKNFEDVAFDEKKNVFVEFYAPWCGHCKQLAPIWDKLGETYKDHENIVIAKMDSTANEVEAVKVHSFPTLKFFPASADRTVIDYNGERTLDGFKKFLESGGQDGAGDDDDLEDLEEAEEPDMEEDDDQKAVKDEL

[9] = target: T1, Protein disulfide-isomerase; assay: Inhibition of recombinant human N-terminal His-tagged PDI expressed in Escherichia coli BL21 (DE3) pLysS at 100 uM measured after 1 hr by ANS dye based fluorescence spectra analysis
Procedure, shortened: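 ANS spectral scan: PDI incubated with 100 μM compounds or matching DMSO in TBS for 1 h at 37 °C. ANS then added and incubated 20 min at 25 °C in the dark. Fluorescence spectrum recorded with excitation 370 nm, emission 400–700 nm.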
Target sequence in this assay (P07237 18-508 limits assumed): as above

[10] = test system: U-87 MG; assay: Inhibition of colony formation in human U87MG cells […] by crystal violet staining based assay; format: functional, cell-based; details: U-87MG ATCC
Procedure, shortened: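 Clonogenicity: U87MG cells seeded at 200 cells/well, left overnight, treated 24 h, then medium replaced and cells grown ten days. Stained 30 min with crystal violet, washed, imaged; normalized well intensity from three independent experiments.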

[11] = test system: HFF-1; assay: Cytotoxicity against HFF1 cells assessed as inhibition of cell growth measured after 72 hrs by MTT assay; format: cell-based; details: Homo sapiens, HFF-1, 72 h
Procedure, shortened: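 Cells grown as monolayers at 37 °C, 5% CO2, seeded and left overnight, then exposed to drug or vehicle for 72 h. MTT (20 μL of 3 mg/mL) added for 4 h, supernatant removed, formazan dissolved in DMSO, absorbance read at 570 nm. IC50 from nonlinear regression of log concentration–response curves; at least three independent experiments.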

[12] = Therapeutic ratio of IC50 for HFF1 cells to IC50 for human NU04 cells
Procedure, shortened: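 Ratio of two growth-inhibition IC50s, HFF-1 normal human fibroblasts over NU04 glioma cells. Cells were grown as monolayers at 37 °C in 5% CO2, with NU04 seeded at 4000 cells/well. After overnight attachment, cells were exposed to compound or vehicle for 72 h. MTT (3 mg/mL) was added for 4 h, and formazan dissolved in DMSO was read at 570 nm. IC50s came from nonlinear regression of log concentration-response curves, with at least three independent experiments.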

[13] = target: Eukaryotic translation initiation factor 2 subunit 1 (Homo sapiens) (UniProt P05198); assay: Induction of EIF2alpha phosphorylation in human U87MG cells at 20 uM measured after 2 hrs by Western blot analysis; format: cell-based
Procedure, shortened: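 eIF2α phosphorylation in U87MG cells after 2 h with 1 µM PACMA31 or 20 µM analogues; tunicamycin 10 µg/mL as comparator. Lysates (Tris/NaCl/Triton/SDS, sonicated) quantified by BCA; 30 µg protein separated on 10% gels, blotted to PVDF, probed for phospho-eIF2α, detected by fluorescence.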

[14] = test system: U-87 MG; assay: Induction of endoplasmic reticulum stress in human U87MG cells assessed as increase in GRP78 expression at 20 uM measured after 24 hrs by Western blot analysis; format: functional, cell-based; details: U-87MG ATCC
Procedure, shortened: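 ER-stress immunoblot: 0.5 x 10^6 U87MG cells/well treated for 24 h with 20 µM analogues, 1 µM PACMA31 or DMSO; tunicamycin 10 µg/mL for 2 or 24 h as positive control. Lysis in Tris/NaCl/Triton/SDS buffer with sonication; 30 µg protein on 10% gels, transferred to PVDF, GRP78 probed, fluorescence imaging.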

[15] = target: Eukaryotic translation initiation factor 2 subunit 1 (Homo sapiens) (UniProt P05198); assay: Induction of EIF2alpha phosphorylation in human A172 cells at 20 uM measured after 2 hrs by Western blot analysis; format: cell-based
[16] = test system: A 172; assay: Induction of endoplasmic reticulum stress in human A172 cells assessed as increase in GRP78 expression at 20 uM measured after 24 hrs by Western blot analysis; format: functional, cell-based
[17] = test system: U-87 MG; assay: Effect on PDI expression in human U87MG cells at 20 uM measured after 24 hrs by Western blot analysis; format: functional, cell-based; details: U-87MG ATCC
[18] = test system: A 172; assay: Effect on PDI expression in human A172 cells at 20 uM measured after 24 hrs by Western blot analysis; format: functional, cell-based
[19] = test system: U-87 MG; assay: Effect on MMP2 expression in human U87MG cells at 10 uM measured after 24 hrs by Western blot analysis; format: functional, cell-based; details: U-87MG ATCC
[20] = target: Focal adhesion kinase 1 (Homo sapiens) (UniProt Q05397); assay: Effect on FAK phosphorylation in human U87MG cells at 10 uM measured after 24 hrs by Western blot analysis; format: cell-based
[21] = test system: Protein disulfide-isomerase (Homo sapiens), P07237 [H256A]; assay: Inhibition of recombinant human N-terminal His-tagged PDI H256A mutant expressed in Escherichia coli BL21 (DE3) pLysS at 10 uM assessed as reduction in enzyme-mediated bovine insulin aggregation
Procedure, shortened: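 Insulin reductase assay against H256A PDI: 0.4 μM enzyme preincubated with compounds at 10 μM for 1 h at 37 °C in 100 mM sodium phosphate, 2 mM EDTA, 8 μM DTT, pH 7.0. Then 500 μM DTT and 130 μM bovine insulin added; aggregation read at 620 nm at room temperature. Activity % from OD change at 0 and 80 min, relative to PDI and DTT-only controls; three experiments.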

[22] = test system: U-87 MG; assay: Cytotoxicity against human U87MG cells assessed as inhibition of cell proliferation at <IC50 treated for 24 hrs and measured after 10 days by colony formation assay relative to control

Eukaryotic translation initiation factor 2 subunit 1 (Homo sapiens), sequence (P05198 whole entry): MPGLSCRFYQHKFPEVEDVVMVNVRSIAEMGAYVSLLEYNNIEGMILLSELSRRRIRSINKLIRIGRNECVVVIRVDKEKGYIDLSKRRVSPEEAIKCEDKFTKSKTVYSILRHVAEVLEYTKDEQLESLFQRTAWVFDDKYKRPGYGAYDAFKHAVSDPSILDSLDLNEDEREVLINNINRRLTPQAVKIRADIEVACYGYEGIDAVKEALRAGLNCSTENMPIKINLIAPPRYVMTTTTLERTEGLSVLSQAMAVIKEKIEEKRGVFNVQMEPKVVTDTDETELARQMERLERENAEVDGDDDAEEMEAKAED
Focal adhesion kinase 1 (Homo sapiens), sequence (Q05397 2-1052 limits assumed): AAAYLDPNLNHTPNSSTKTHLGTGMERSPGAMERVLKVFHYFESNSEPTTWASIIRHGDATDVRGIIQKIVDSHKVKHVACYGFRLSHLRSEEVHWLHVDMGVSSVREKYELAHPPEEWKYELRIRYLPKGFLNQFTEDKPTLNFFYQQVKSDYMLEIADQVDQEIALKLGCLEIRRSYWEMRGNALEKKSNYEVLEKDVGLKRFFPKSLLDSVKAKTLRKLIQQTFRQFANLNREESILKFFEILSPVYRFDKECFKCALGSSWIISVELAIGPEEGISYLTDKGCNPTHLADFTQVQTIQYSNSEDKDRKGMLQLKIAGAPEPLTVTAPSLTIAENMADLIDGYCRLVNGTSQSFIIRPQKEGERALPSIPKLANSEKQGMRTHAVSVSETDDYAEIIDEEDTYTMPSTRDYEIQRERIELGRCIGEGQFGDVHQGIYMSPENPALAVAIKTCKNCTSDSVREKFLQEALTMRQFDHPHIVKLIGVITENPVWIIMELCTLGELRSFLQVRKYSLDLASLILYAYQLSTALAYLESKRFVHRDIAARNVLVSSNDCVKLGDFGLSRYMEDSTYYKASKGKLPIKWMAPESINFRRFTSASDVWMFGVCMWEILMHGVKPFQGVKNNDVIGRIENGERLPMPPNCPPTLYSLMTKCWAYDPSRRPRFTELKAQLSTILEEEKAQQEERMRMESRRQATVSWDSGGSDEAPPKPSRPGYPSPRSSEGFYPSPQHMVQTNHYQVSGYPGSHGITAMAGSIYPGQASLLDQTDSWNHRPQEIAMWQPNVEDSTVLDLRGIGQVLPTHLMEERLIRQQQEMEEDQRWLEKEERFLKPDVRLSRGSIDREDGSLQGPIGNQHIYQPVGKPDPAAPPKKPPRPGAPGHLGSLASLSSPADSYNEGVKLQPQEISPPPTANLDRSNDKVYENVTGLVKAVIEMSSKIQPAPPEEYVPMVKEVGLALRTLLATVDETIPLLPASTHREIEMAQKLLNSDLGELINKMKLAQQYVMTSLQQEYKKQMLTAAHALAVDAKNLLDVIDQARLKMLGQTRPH
Protein disulfide-isomerase (Homo sapiens), P07237 [H256A], sequence (P07237 whole entry H256A): as the sequence (P07237 whole entry) above, with H256A counted along it

SMILES	IC50 [1]	ΔTm [8]	IC50 [2]	IC50 [3]	IC50 [4]	inhibition (INH) [5]	CI [6]	further results
N#Cc1cccc(/C=C/C(=O)c2ccc(O)c(F)c2)c1	1140 nM	–	29.1 µM	21.9 µM	9.8 µM	>50%	–	–
CN(C)S(=O)(=O)c1ccc(C(=O)/C=C/c2cccc(C#N)c2)cc1	6230 nM	–	–	–	–	–	<1	–
COc1ccc(C(=O)/C=C/c2cccc(C#N)c2)cc1	> 500000 nM	-0.24 °C	–	–	–	–	–	Activity [7]: inactive; inhibition [9]: inactive

The next lines start with results.

IC50 [1]	ΔTm [8]	SMILES	IC50 [2]	IC50 [3]	IC50 [4]	inhibition (INH) [5]	CI [6]	further results
210 nM	0.34 °C	O=C(/C=C/c1ccc(-c2ccncc2)cc1)c1cccc(O)c1	24.9 µM	11.3 µM	3.8 µM	–	–	inhibition [10]: Dose-dependent effect; IC50 [11]: 31.8 µM; Ratio IC50 [12]: 8.39; Activity [13]: Active; Activity [14]: Active; Activity [15]: Active; Activity [16]: Active; Activity [17]: inactive; Activity [18]: inactive; Activity [19]: inactive; Activity [20]: inactive; inhibition [21]: inactive; inhibition (INH) [22]: >50%
1150 nM	–	N#Cc1cccc(/C=C/C(=O)c2ccc(F)c(O)c2)c1	22.9 µM	16.8 µM	10.6 µM	>50%	–	–
6640 nM	–	N#Cc1cccc(/C=C/C(=O)c2ccc(S(N)(=O)=O)cc2)c1	–	–	–	–	<1	–
